Experimental data: ChEMBL document CHEMBL1629611, “Activity of levofloxacin alone and in combination with a DnaK inhibitor against gram-negative rods, including levofloxacin-resistant strains” (2009)
Bridges are numbered along the chain shown (N, C = ends). Roman numbers before positions name the chains, in order. [ ]: non-standard residue; d: D form. NMeR = CN[C@@H](CCCNC(=N)N)C(=O)O; Api = NC1(C(=O)O)CCNCC1; Dab = NCC[C@H](N)C(=O)O

Legend:
Type in all cases: functional
Klebsiella pneumoniae [1] = experiment: Antimicrobial activity against Klebsiella pneumoniae E363 by broth macrodilution method
Summary of the method: (§1)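 MIC by CLSI-approved broth macrodilution in one-quarter-strength cation-adjusted Mueller Hinton broth, each drug tested alone. Clinical gram-negative isolates were stored frozen at −70°C in double-strength skim milk before testing.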

Klebsiella pneumoniae [2] = experiment: Antimicrobial activity against Klebsiella pneumoniae E364 by broth macrodilution method
Summary of the method: (§2)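 CLSI-approved broth macrodilution in one-quarter-strength cation-adjusted Mueller Hinton broth. Each drug was tested alone against each clinical gram-negative isolate to give the MIC. Strains were stored frozen at −70°C in double-strength skim milk before testing.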

Citrobacter freundii [3] = experiment: Antimicrobial activity against Citrobacter freundii E384 by broth macrodilution method; summary of the method: as §1
Escherichia coli [4] = experiment: Antimicrobial activity against Escherichia coli E393 by broth macrodilution method; summary of the method: as §1
Escherichia coli [5] = experiment: Antimicrobial activity against Escherichia coli E396 by broth macrodilution method; summary of the method: as §1
Escherichia coli [6] = experiment: Antimicrobial activity against Escherichia coli E408 by broth macrodilution method; summary of the method: as §2
Pseudomonas aeruginosa [7] = experiment: Antimicrobial activity against Pseudomonas aeruginosa P330 by broth macrodilution method; summary of the method: as §1
Escherichia coli [8] = experiment: Antimicrobial activity against Escherichia coli E395 by broth macrodilution method; summary of the method: as §1
Escherichia coli [9] = experiment: Antimicrobial activity against Escherichia coli E412 by broth macrodilution method; summary of the method: as §2
Escherichia coli [10] = experiment: Antimicrobial activity against Escherichia coli E437 by broth macrodilution method; summary of the method: as §1
Escherichia coli [11] = experiment: Antimicrobial activity against Escherichia coli E434 by broth macrodilution method; summary of the method: as §2
Escherichia coli [12] = experiment: Antimicrobial activity against Escherichia coli E425 by broth macrodilution method; summary of the method: as §2
Escherichia coli [13] = experiment: Antimicrobial activity against Escherichia coli E346 by broth macrodilution method; summary of the method: as §1
Klebsiella pneumoniae [14] = experiment: Antimicrobial activity against Klebsiella pneumoniae E426 by broth macrodilution method; summary of the method: as §2
Klebsiella pneumoniae [15] = experiment: Antimicrobial activity against Klebsiella pneumoniae E371 by broth macrodilution method; summary of the method: as §2
Klebsiella pneumoniae [16] = experiment: Antimicrobial activity against Klebsiella pneumoniae E354 by broth macrodilution method; summary of the method: as §1
Pseudomonas aeruginosa [17] = experiment: Antimicrobial activity against Pseudomonas aeruginosa P335 by broth macrodilution method; summary of the method: as §1
Escherichia coli [18] = experiment: Antimicrobial activity against Escherichia coli E342 by broth macrodilution method; summary of the method: as §1
Escherichia coli [19] = experiment: Antimicrobial activity against Escherichia coli E394 by broth macrodilution method; summary of the method: as §2
Klebsiella pneumoniae [20] = experiment: Antimicrobial activity against Klebsiella pneumoniae E418 by broth macrodilution method; summary of the method: as §1
Klebsiella pneumoniae [21] = experiment: Antimicrobial activity against Klebsiella pneumoniae E370 by broth macrodilution method; summary of the method: as §2
Klebsiella pneumoniae [22] = experiment: Antimicrobial activity against Klebsiella pneumoniae E427 by broth macrodilution method; summary of the method: as §2
Escherichia coli [23] = experiment: Antimicrobial activity against Escherichia coli E409 by broth macrodilution method; summary of the method: as §2
Klebsiella pneumoniae [24] = experiment: Antimicrobial activity against Klebsiella pneumoniae E356 by broth macrodilution method; summary of the method: as §1
Escherichia coli [25] = experiment: Antimicrobial activity against Escherichia coli E413 by broth macrodilution method; summary of the method: as §2
Klebsiella pneumoniae [26] = experiment: Antimicrobial activity against Klebsiella pneumoniae E367 by broth macrodilution method; summary of the method: as §2
Klebsiella pneumoniae [27] = experiment: Antimicrobial activity against Klebsiella pneumoniae E433 by broth macrodilution method; summary of the method: as §1
Klebsiella pneumoniae [28] = experiment: Antimicrobial activity against Klebsiella pneumoniae E362 by broth macrodilution method; summary of the method: as §1
Klebsiella pneumoniae [29] = experiment: Antimicrobial activity against Klebsiella pneumoniae E366 by broth macrodilution method; summary of the method: as §1
Enterobacter cloacae [30] = experiment: Antimicrobial activity against Enterobacter cloacae E397 by broth macrodilution method; summary of the method: as §1
Klebsiella pneumoniae [31] = experiment: Antimicrobial activity against Klebsiella pneumoniae E428 by broth macrodilution method; summary of the method: as §1
Escherichia coli [32] = experiment: Antimicrobial activity against Escherichia coli E435 by broth macrodilution method; summary of the method: as §2
Escherichia coli [33] = experiment: Antimicrobial activity against Escherichia coli E341 by broth macrodilution method; summary of the method: as §1
Klebsiella pneumoniae [34] = experiment: Antimicrobial activity against Klebsiella pneumoniae E411 by broth macrodilution method; summary of the method: as §2
Klebsiella pneumoniae [35] = experiment: Antimicrobial activity against Klebsiella pneumoniae E432 by broth macrodilution method; summary of the method: as §1
Klebsiella pneumoniae [36] = experiment: Antimicrobial activity against Klebsiella pneumoniae E369 by broth macrodilution method; summary of the method: as §2
Enterobacter cloacae [37] = experiment: Antimicrobial activity against Enterobacter cloacae E373 by broth macrodilution method; summary of the method: as §1
Klebsiella pneumoniae [38] = experiment: Antimicrobial activity against Klebsiella pneumoniae E353 by broth macrodilution method; summary of the method: as §2
Escherichia coli [39] = experiment: Antimicrobial activity against Escherichia coli E430 by broth macrodilution method; summary of the method: as §2
Escherichia coli [40] = experiment: Antimicrobial activity against Escherichia coli E438 by broth macrodilution method; summary of the method: as §1
Escherichia coli [41] = experiment: Antimicrobial activity against Escherichia coli E410 by broth macrodilution method; summary of the method: as §1
Escherichia coli [42] = experiment: Antimicrobial activity against Escherichia coli E436 by broth macrodilution method; summary of the method: as §2
Citrobacter freundii [43] = experiment: Antimicrobial activity against Citrobacter freundii E400 by broth macrodilution method; summary of the method: as §2
Escherichia coli [44] = experiment: Antimicrobial activity against Escherichia coli E424 by broth macrodilution method; summary of the method: as §2
Escherichia coli [45] = experiment: Antimicrobial activity against Escherichia coli E351 by broth macrodilution method; summary of the method: as §1
Escherichia coli [46] = experiment: Antimicrobial activity against Escherichia coli E439 by broth macrodilution method; summary of the method: as §1
Klebsiella pneumoniae [47] = experiment: Antimicrobial activity against Klebsiella pneumoniae E372 by broth macrodilution method; summary of the method: as §2
Klebsiella pneumoniae [48] = experiment: Antimicrobial activity against Klebsiella pneumoniae E431 by broth macrodilution method; summary of the method: as §2
Klebsiella pneumoniae [49] = experiment: Antimicrobial activity against Klebsiella pneumoniae E422 by broth macrodilution method; summary of the method: as §1
Klebsiella pneumoniae [50] = experiment: Antimicrobial activity against Klebsiella pneumoniae E368 by broth macrodilution method; summary of the method: as §2

“I: H-[Api]DKGSYLPRPTPPRPIYN[NMeR]N[Dab]-NH2 / II: H-[Api]DKGSYLPRPTPPRPIYN[NMeR]N (amide I:21-II:C)” was tested, and the MIC (Klebsiella pneumoniae [1]) was 4 mg/L, the MIC (Klebsiella pneumoniae [2]) was 8 mg/L and the MIC (Citrobacter freundii [3]) was 512 mg/L. The MIC (Escherichia coli [4]) was 16 mg/L, the MIC (Escherichia coli [5]) was 16 mg/L and the MIC (Escherichia coli [6]) was 16 mg/L. For the same substance, the MIC (Pseudomonas aeruginosa [7]) was 256 mg/L, the MIC (Escherichia coli [8]) was 32 mg/L and the MIC (Escherichia coli [9]) was 8 mg/L. For the same substance, the MIC (Escherichia coli [10]) was 4 mg/L, the MIC (Escherichia coli [11]) was 8 mg/L and the MIC (Escherichia coli [12]) was 32 mg/L. The MIC (Escherichia coli [13]) was 64 mg/L, the MIC (Klebsiella pneumoniae [14]) was 4 mg/L and the MIC (Klebsiella pneumoniae [15]) was 32 mg/L. The MIC (Klebsiella pneumoniae [16]) was 8 mg/L, the MIC (Pseudomonas aeruginosa [17]) was 128 mg/L and the MIC (Escherichia coli [18]) was 256 mg/L. For the same substance, the MIC (Escherichia coli [19]) was 32 mg/L, the MIC (Klebsiella pneumoniae [20]) was 8 mg/L and the MIC (Klebsiella pneumoniae [21]) was 4 mg/L. It also gave an MIC (Klebsiella pneumoniae [22]) of 8 mg/L, an MIC (Escherichia coli [23]) of 16 mg/L and an MIC (Klebsiella pneumoniae [24]) of 8 mg/L. The MIC (Escherichia coli [25]) was 32 mg/L, the MIC (Klebsiella pneumoniae [26]) was 16 mg/L and the MIC (Klebsiella pneumoniae [27]) was 8 mg/L. For the same substance, the MIC (Klebsiella pneumoniae [28]) was 4 mg/L, the MIC (Klebsiella pneumoniae [29]) was 16 mg/L and the MIC (Enterobacter cloacae [30]) was 8 mg/L. The MIC (Klebsiella pneumoniae [31]) was 8 mg/L, the MIC (Escherichia coli [32]) was 8 mg/L and the MIC (Escherichia coli [33]) was 16 mg/L. For the same substance, the MIC (Klebsiella pneumoniae [34]) was 8 mg/L, the MIC (Klebsiella pneumoniae [35]) was 128 mg/L and the MIC (Klebsiella pneumoniae [36]) was 8 mg/L. The MIC (Enterobacter cloacae [37]) was 4 mg/L, the MIC (Klebsiella pneumoniae [38]) was 4 mg/L and the MIC (Escherichia coli [39]) was 16 mg/L. For the same substance, the MIC (Escherichia coli [40]) was 8 mg/L, the MIC (Escherichia coli [41]) was 4 mg/L and the MIC (Escherichia coli [42]) was 8 mg/L. It also gave an MIC (Citrobacter freundii [43]) of 8 mg/L, an MIC (Escherichia coli [44]) of 64 mg/L and an MIC (Escherichia coli [45]) of 32 mg/L. The MIC (Escherichia coli [46]) was 8 mg/L, the MIC (Klebsiella pneumoniae [47]) was 4 mg/L and the MIC (Klebsiella pneumoniae [48]) was 4 mg/L. The MIC (Klebsiella pneumoniae [49]) was 32 mg/L and the MIC (Klebsiella pneumoniae [50]) was 8 mg/L.
